Test results from ChEMBL document CHEMBL1131566, “(E)-3-(2-(N-phenylcarbamoyl)vinyl)pyrrole-2-carboxylic acid derivatives. A novel class of glycine site antagonists” (J Med Chem, 1998).

How the values were obtained:
[1] = molecular target: T1, Glutamate receptor ionotropic, NMDA 1 (Rattus norvegicus, UniProt P35439); assay: (§1) Inhibition of binding of [3H]glycine to N-methyl-D-aspartate glutamate receptor 1 from crude synaptic membranes prepared from adult rat cerebral cortex.; assay type: tissue-based
In short: (§2)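 Crude synaptic membranes from adult rat cerebral cortex are incubated 20 min at 4 °C in 50 mM Tris/citrate pH 7.10 with 20 nM [³H]glycine. Compounds come from 5 mM DMSO stocks, seven concentrations (0.1 nM to 100 μM) in duplicate, with a reference control. Ki is fitted by nonlinear curve fitting from ≥6-point curves, geometric mean of ≥3 experiments. Displacement at 100 μM is given as %SB.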

[2] = molecular target: Glutamate NMDA receptor; assay: Compound was evaluated for its ability ot displace [3H]CPP binding to N-methyl-D-aspartate glutamate receptor; assay type: protein-complex assay
In short: (§3)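 Rat cortical membrane binding, inhibition of [³H]CPP (NMDA glutamate site), [³H]AMPA or [³H]kainic acid. Compounds come from 5 mM DMSO stocks and are tested in duplicate at five concentrations (10 nM to 100 μM); a reference compound is included as control. Displacement at 100 μM is given as % specific binding.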

[3] = molecular target: Glutamate receptor ionotropic, kainate (Rattus norvegicus) (UniProt P22756+Q01812+P42260+P42264+Q63273); assay: Displacement of [3H]-kainic acid in the Ionotropic glutamate receptor kainate at 100 uM represented by the percent of specific binding (%SB); assay type: protein-complex assay; in short: as §3
[4] = molecular target: T2, Glutamate NMDA receptor (Rattus norvegicus) (UniProt P35439+Q00959+Q00960+Q00961+Q62645+Q8VHN2+Q9R1M7); assay: Displacement of the ligand in the N-methyl-D-aspartate glutamate receptor at 100 uM represented by the percent of specific binding(%SB); assay type: protein-complex assay
[5] = molecular target: Glutamate receptor ionotropic, NMDA 1 (Rattus norvegicus) (UniProt P35439); assay: Displacement of [3H]glycine binding to N-methyl-D-aspartate glutamate receptor 1 at 100 uM represented by the percent of specific binding(%SB); in short: as §2
[6] = molecular target: Glutamate receptor ionotropic, kainate; assay: Inhibition of binding of [3H]-kainic acid to Ionotropic glutamate receptor kainate in crude synaptic membranes prepared from adult rat cerebral cortex.; assay type: cell membranes; in short: as §3
[7] = molecular target: T3, Glutamate receptor ionotropic, AMPA (Rattus norvegicus) (UniProt P19491+P19492+P19493+P19490); assay: Displacement of the ligand in the Ionotropic glutamate receptor AMPA site at 100 uM represented by the percent of specific binding(%SB); assay type: protein-complex assay; in short: as §3
[8] = molecular target: T4, Glutamate receptor ionotropic, AMPA (Rattus norvegicus, UniProt P19490+P19491+P19492+P19493); assay: (§4) Displacement of the [3H]AMPA binding to Ionotropic glutamate receptor AMPA at 100 uM represented by the percent of specific binding(%SB); assay type: protein-complex assay; in short: as §3
[9] = Compound was evaluated for its ability ot displace [3H]CPP binding to NMDA receptor/glutamate site; in short: as §3
[10] = molecular target: T3, Glutamate receptor ionotropic, AMPA (Rattus norvegicus); assay: as §4; assay type: protein-complex assay; in short: as §3
[11] = Displacement of the [3H]CPP binding to NMDA receptor/glutamate site at 100 uM represented by the percent of specific binding(%SB); in short: as §3
[12] = molecular target: T4, Glutamate receptor ionotropic, AMPA; assay: Inhibition of binding of [3H]AMPA to Ionotropic glutamate receptor AMPA; assay type: protein-complex assay; in short: as §3
[13] = molecular target: Glutamate receptor ionotropic, kainate; assay: Inhibition of binding of [3H]-kainic acid to Ionotropic glutamate receptor kainate; assay type: protein-complex assay; in short: as §3
[14] = molecular target: Glutamate receptor ionotropic, NMDA 1 (Rattus norvegicus) (UniProt P35439); assay: as §1; assay type: tissue-based; in short: as §2
[15] = molecular target: Glutamate receptor ionotropic, NMDA 1 (Rattus norvegicus) (UniProt P35439); assay: Compound was evaluated for its ability to displace [3H]-TCP binding to N-methyl-D-aspartate glutamate receptor 1. alpha value 0 indicates full antagonist.
In short: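 [³H]TCP binding runs 2 h at 30 °C in Tris/5mM HCl pH 7.7 with 1 μM glutamic acid. Nonspecific binding is defined with 30 μM (+)-MK801. Glycine concentration-response curves are run in the presence of increasing test-compound concentrations to derive α.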

[16] = molecular target: T1, Glutamate receptor ionotropic, NMDA 1; assay: as §1; assay type: tissue-based; remark: listed apart in the source
[17] = molecular target: T2, Glutamate NMDA receptor (Rattus norvegicus); assay: Displacement of the [3H]CPP binding to N-methyl-D-aspartate glutamate receptor at 100 uM represented by the percent of specific binding(%SB); assay type: protein-complex assay; in short: as §3

**Q.** With `O=C(/C=C/c1cc(-c2ccccc2)[nH]c1C(=O)O)Nc1ccccc1` as the compound, how does the Ki [1] read?
**A.** > 100000 nM

**Q.** For `Cc1c(-c2ccccc2)[nH]c(C(=O)O)c1/C=C/C(=O)Nc1ccccc1`, which Ki [1] is on record?
**A.** > 100000 nM

**Q.** With `Cc1[nH]c(C(=O)O)c(/C=C/C(=O)Nc2ccccc2)c1OCc1ccccc1` as the compound, how does the Ki [1] read?
**A.** 4790 nM

**Q.** What does the source list for `Cc1[nH]c(C(=O)O)c(/C=C/C(=O)Nc2ccccc2)c1Br`?
**A.** Log Ki [2]: > -4; SB [3]: 0%; Ki [1]: 57.5 nM; SB [4]: 0%; SB [5]: 100%; Log Ki [6]: > -4; SB [7]: 11%; IC50 [8]: > 100000 nM

**Q.** With `O=C(/C=C/c1c(Br)c[nH]c1C(=O)O)Nc1ccccc1` as the compound, how does the Ki [1] read?
**A.** 3310 nM

**Q.** With `Cc1[nH]c(C(=O)O)c(/C=C/C(=O)Nc2ccccc2)c1I` as the compound, how does the Ki [1] read?
**A.** 42.7 nM

**Q.** With `Cc1c(C(C)C)[nH]c(C(=O)O)c1/C=C/C(=O)Nc1ccccc1` as the compound, how does the Ki [1] read?
**A.** 6170 nM

**Q.** Which Ki [1] does the source give for `CCOc1c(C)[nH]c(C(=O)O)c1/C=C/C(=O)Nc1ccccc1` here?
**A.** 6760 nM

**Q.** With `O=C(/C=C/c1c(C(=O)O)[nH]c(Br)c1Br)Nc1ccccc1` as the compound, how does the Log Ki [9] read?
**A.** > -4

**Q.** And the SB [3]?
**A.** 5%

**Q.** And the Ki [1]?
**A.** 11.2 nM

**Q.** And the SB [5]?
**A.** 100%

**Q.** And the SB [10]?
**A.** 10%

**Q.** What about the SB [11] of the same compound?
**A.** 0%

**Q.** And the IC50 [12]?
**A.** > 100000 nM

**Q.** What about the Log Ki [13] of the same compound?
**A.** > -4

**Q.** For `Cc1c(-c2ccc(Cl)cc2Cl)[nH]c(C(=O)O)c1/C=C/C(=O)Nc1ccccc1`, which Ki [1] is on record?
**A.** > 100000 nM

**Q.** Which SB [14] does the source give for `O=C(/C=C/c1c(C(=O)O)[nH]c2cc(Cl)cc(Cl)c12)Nc1ccccc1` here?
**A.** 100%

**Q.** What about the Alpha [15] of the same compound?
**A.** 0

**Q.** Which Ki [1] does the source give for `O=C(/C=C/c1c(C(=O)O)[nH]c2c1CCCC2)Nc1ccccc1` here?
**A.** 617 nM

**Q.** For `Cc1ccc2c(O)cc(=O)c(=O)[nH]c2c1`, which Kb [14] is on record?
**A.** 470 nM

**Q.** For `O=C(/C=C/c1cc[nH]c1C(=O)O)Nc1ccccc1`, which Ki [1] is on record?
**A.** > 100000 nM

**Q.** Which Ki [1] does the source give for `Cc1cc(/C=C/C(=O)Nc2ccccc2)c(C(=O)O)[nH]1` here?
**A.** 63100 nM

**Q.** For `Cc1c(/C=C/C(=O)Nc2ccccc2)c(C(=O)O)n(C)c1C`, which Ki [1] is on record?
**A.** > 100000 nM

**Q.** Which Ki [1] does the source give for `Cc1[nH]c(C(=O)O)c(/C=C/C(=O)Nc2ccccc2)c1Cl` here?
**A.** 316 nM

**Q.** Which Ki [1] does the source give for `O=C(/C=C/c1c(C(=O)O)[nH]c2c1CCC2)Nc1ccccc1` here?
**A.** 1150 nM

**Q.** Which IC50 [16] does the source give for `O=C(O)CCc1c(C(=O)O)[nH]c2cc(Cl)cc(Cl)c12` here?
**A.** 140 nM

**Q.** For `O=C(Nc1ccccc1)N[C@H]1C[C@H](C(=O)O)Nc2cc(Cl)cc(Cl)c21`, which IC50 [16] is on record?
**A.** 7.8 nM

**Q.** With `CCc1[nH]c(C(=O)O)c(/C=C/C(=O)Nc2ccccc2)c1C` as the compound, how does the Ki [1] read?
**A.** 776 nM

**Q.** For `Cc1[nH]c(C(=O)O)c(/C=C/C(=O)Nc2ccccc2)c1-c1ccccc1`, which Ki [1] is on record?
**A.** > 100000 nM

**Q.** With `O=C(/C=C/c1c(C(=O)O)[nH]c(-c2ccccc2)c1Br)Nc1ccccc1` as the compound, how does the Ki [1] read?
**A.** > 100000 nM

**Q.** For `O=C(/C=C/c1c(-c2ccccc2)c[nH]c1C(=O)O)Nc1ccccc1`, which Ki [1] is on record?
**A.** > 100000 nM

**Q.** With `Oc1ccc(-c2c(O)nc3cc(Cl)cc(Cl)c3c2O)cc1` as the compound, how does the IC50 [16] read?
**A.** 13 nM

**Q.** With `O=C(/C=C/c1c(C(=O)O)[nH]c(-c2ccccc2)c1-c1ccccc1)Nc1ccccc1` as the compound, how does the Ki [1] read?
**A.** > 100000 nM

**Q.** For `Cc1[nH]c(C(=O)O)c(/C=C/C(=O)Nc2ccccc2)c1C(C)C`, which Ki [1] is on record?
**A.** 398 nM

**Q.** For `O=C(/C=C/c1c(C(=O)O)[nH]c(I)c1I)Nc1ccccc1`, which Ki [1] is on record?
**A.** 35.5 nM

**Q.** Which Ki [1] does the source give for `CC(=O)c1c(C)[nH]c(C(=O)O)c1/C=C/C(=O)Nc1ccccc1` here?
**A.** 5750 nM

**Q.** For `CCc1c(C)[nH]c(C(=O)O)c1/C=C/C(=O)Nc1ccccc1`, which Ki [1] is on record?
**A.** 832 nM

**Q.** For `O=C(O)c1cc(O)c2c(I)cc(Cl)cc2n1`, which IC50 [16] is on record?
**A.** 32 nM

**Q.** For `Cc1[nH]c(C(=O)O)c(/C=C/C(=O)Nc2ccccc2)c1C`, which Log Ki [2] is on record?
**A.** > -4

**Q.** And the SB [3]?
**A.** 9%

**Q.** And the Ki [1]?
**A.** 200 nM

**Q.** And the SB [5]?
**A.** 100%

**Q.** What about the SB [17] of the same compound?
**A.** 0%

**Q.** And the SB [10]?
**A.** 0%

**Q.** And the IC50 [12]?
**A.** > 100000 nM

**Q.** And the Alpha [15]?
**A.** 0

**Q.** And the Log Ki [13]?
**A.** > -4
